# SR-BI DiI inh = mouse SR-BI HDL lipid transfer inhibition; inhibition, % at 12.5 µM; AID 488896; ldlA[mSR-BI] CHO cells, DiI-HDL uptake fluorescence, 3 h; 320,000 tested, 0.96% active;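 active means mean replicate inhibition of at least 70% and a set share of replicates each scoring 70 or more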;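 further: 0% = median of neutral control wells and 100% = median of positive control wells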
# GRK2 aptamer HTS = human GRK2 inhibition via aptamer displacement; P25098; bead flow cytometry, FAM-aptamer displacement from GRK2; inhibition of aptamer binding, % at 10 µM; 330,000 tested, 0.59% active; AID 488847;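 active means inhibition of aptamer binding above 40%, roughly 3 SD of noise, on plates passing a quality check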;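 further: median bead fluorescence of bound FAM aptamer so fluorescent compounds give negative values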
# Target sequence (P25098 whole entry, looked up): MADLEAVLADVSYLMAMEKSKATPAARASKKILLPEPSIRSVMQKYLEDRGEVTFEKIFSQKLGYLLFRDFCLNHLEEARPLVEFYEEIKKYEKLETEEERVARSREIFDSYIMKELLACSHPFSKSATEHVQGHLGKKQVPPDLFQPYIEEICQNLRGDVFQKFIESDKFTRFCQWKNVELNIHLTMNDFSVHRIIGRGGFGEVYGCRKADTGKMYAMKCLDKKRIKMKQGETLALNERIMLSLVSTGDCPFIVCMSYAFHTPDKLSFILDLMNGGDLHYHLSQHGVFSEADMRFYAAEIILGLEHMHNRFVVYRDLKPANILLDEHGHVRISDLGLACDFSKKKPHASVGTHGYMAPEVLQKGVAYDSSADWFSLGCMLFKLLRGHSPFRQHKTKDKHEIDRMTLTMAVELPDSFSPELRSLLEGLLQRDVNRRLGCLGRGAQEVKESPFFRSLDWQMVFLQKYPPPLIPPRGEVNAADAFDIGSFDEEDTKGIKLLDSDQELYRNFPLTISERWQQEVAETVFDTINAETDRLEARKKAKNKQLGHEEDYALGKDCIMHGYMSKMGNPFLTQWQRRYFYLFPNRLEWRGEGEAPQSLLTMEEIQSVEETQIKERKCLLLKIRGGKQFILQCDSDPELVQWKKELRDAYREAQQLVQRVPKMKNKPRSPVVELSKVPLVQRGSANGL
# SR-BI DiI-HDL act = activators of SR-BI mediated HDL lipid uptake. CHO ldlA[mSR-BI] cells, DiI-HDL uptake fluorescence, 3 h; 100 = double the neutral-control signal. activation, % at 12.5 µM. 320,000 tested, 0.096% active. AID 504775;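 active means mean replicate activation of at least 60% and every replicate at or above 60%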;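 further: 0% = median plate neutral-control signal and 100% = twice that signal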
#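 Test system: SR-BI-overexpressing, LDLR-lacking CHO cells; Medium: Ham's F12 with 0.5% BSA, HEPES 25 mM, pH 7.4; Schedule: 3 h, 37 °C; Technique: bottom-read fluorescence, 550/595 nm.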
# Rin1-Abl PPI inh = human Rin1-Abl interaction inhibition. P00519+Q13671. TR-FRET Rin1/Abl binding, biochemical. inhibition, % at 7.35 µM. 360,000 tested, 0.4% active; in the data active means inhibition above about 5%, passing the limit was not always enough
# Rin1 Abl conf = confirmation of inhibitors of human Rin1-Abl interaction; shares compounds with Rin1-Abl PPI inh; TR-FRET Rin1-Abl binding, purified proteins; inhibition, % at 7.35 µM; 1,300 tested, 49% active; AID 602124
# GFP quench = GFP fluorescence interference artifact; shares compounds with Rin1-Abl PPI inh; inhibitors/quenchers counterscreen; inhibition, % at 6.75 µM; 1,300 tested, 8.5% active;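 further: ABL1-eGFP fusion protein alone without its partner RIN1-SBP; 0% = protein with vehicle and 100% = wells lacking protein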
# GFP quench DR = counter-screen for Rin1-Abl inhibitors: GFP quenchers, dose response | shares compounds with Rin1-Abl PPI inh | IC50, µM | 230 tested, under 10 active | GFP fluorescence interference/quenching counterscreen; call rule not given here;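 further: ABL1-eGFP fusion protein alone without its RIN1 binding partner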
# Active calls of the source: *; nt = not tested or not shown; ! = not confirmed by another sample. Shown are actives, neighbours in structure and some others; about 1.9% of the full set was active somewhere. Unless noted, no stated cut-off is given here; in the data, active means inhibition above about 6.5%; inactive means the rest.
SMILES,SR-BI DiI inh,GRK2 aptamer HTS,SR-BI DiI-HDL act,Rin1-Abl PPI inh,Rin1 Abl conf,GFP quench,others
O=C(c1ccc(F)cc1F)N1CCN(c2ncccn2)CC1,-1,4,1,-4,nt,nt,
O=C(Nc1ccccc1)OC[C@@H]1C=CS(=O)(=O)N1Cc1ccc(Br)cc1,nt,nt,nt,4,nt,nt,
Cc1ccc(C(=O)NCCc2nnc3ccc(SCC(=O)N4CCCC4)nn23)cc1,-33,0,33,15*,11*,-1,
C[C@@H]1CCCCO[C@@H](CN(C)S(=O)(=O)c2cccs2)[C@@H](C)CN([C@H](C)CO)C(=O)c2cc(NS(=O)(=O)c3ccccc3)ccc2O1,nt,nt,nt,69*,67*,-1,GFP quench DR=>68
CC[C@]12c3[nH]c4ccc(OC)cc4c3CCN1C(=O)C(CC(=O)NCC13CC4CC(CC(C4)C1)C3)C[C@@H]2C(=O)N1CCN(C(=O)C2CC2)CC1 (stereo partly drawn),-2,0,2,19*,24*,1,GFP quench DR=>68
O=C(N/N=C/c1ccccn1)c1ccc(Br)o1,-28,1,28,-1,nt,nt,
CCCCCCSc1ccc(-c2nc3ccc(Cl)cn3c2NCCCC)cc1OC,28,0,-28,-2,nt,nt,
O=[N+]([O-])c1ccc(N/N=C/c2ccc(O)c(O)c2O)c(S(=O)(=O)N2CCOCC2)c1,108*,nt,-108,14*,9.5*,13*,
O=C(NC(C(=O)c1ccccc1)c1ccccc1)c1ccccc1 (stereo not drawn),5,nt,-5,4,nt,nt,
CN(C)CCNc1ncnc2c1sc1nc(N3CCCC3)c3c(c12)CC(C)(C)OC3,18,0,-18,7.2*,10*,-1,
C#CCOc1ccc(/C=C2/C(=O)N(c3cccc(C(=O)O)c3)N=C2C)cc1OC,2,0,-2,16*,2,0,
COCCN=c1scc(-c2ccco2)n1/N=C/c1ccc(O)c(O)c1O,66,12,-66,20*,13*,11*,
Cn1ccnc1SCCNC(=O)CCc1nnc(CCc2ccccc2)o1,-23,0,23,-2,nt,nt,
CCN(CC)S(=O)(=O)c1cccc(NC(=O)/C=C/c2cccc([N+](=O)[O-])c2)c1,54,2,-54,-5,nt,nt,
COc1ccc(CCNC(=O)c2ccc(NC3=NC4CS(=O)(=O)CC4S3)cc2)cc1OC (stereo not drawn),21,1,-21,18*,22*,-1,GFP quench DR=>68
N#Cc1nc(COc2ccccc2Cl)oc1N1CCCC1,19,3,-19,0,nt,nt,
NC(Cc1ccc(Cl)cc1)c1csc(NC(=O)NCCc2ccccc2)n1 (stereo not drawn),nt,nt,nt,6,nt,nt,
O=C(C1CCN(c2nnc(N3CCCC3=O)s2)CC1)N1CCN(Cc2ccc3c(c2)OCO3)CC1,-3,nt,3,10*,5,-1,
O=Cc1c(-c2ccccc2)cc2oc3ccccc3cc1-2,38,0,-38,1,nt,nt,
COc1ccccc1NS(=O)(=O)c1cccc(NC(=O)c2[nH]c(C)c(C(C)=O)c2C)c1,nt,1,nt,-2,nt,nt,
COc1ccc(OC)c(S(=O)(=O)NC(=O)C2(C)CCN2C(=O)C2(c3ccc(Cl)cc3)CC2)c1 (stereo not drawn),nt,nt,nt,0,nt,nt,
O=c1[nH]c(/C=C\c2ccc(O)c(O)c2)nc(O)c1[N+](=O)[O-],-26,5,26,8.3*,8.2*,6,
CCOC(=O)C1=C(C)NC2=C(C(=O)CCC2)C1c1cccnc1 (stereo not drawn),-4,0,4,11*,-3,1,
C[C@@H]1CN([C@H](C)CO)C(=O)CCCn2nncc2CO[C@@H]1CN(C)S(C)(=O)=O,nt,nt,nt,2,nt,nt,
COc1cc(/C=C/c2ccc3cccc(O)c3n2)cc(OC)c1OC,64,1,-64,-1,nt,nt,
SMILES,SR-BI DiI inh,GRK2 aptamer HTS,SR-BI DiI-HDL act,Rin1-Abl PPI inh,Rin1 Abl conf,GFP quench,others
CC(C)(C)NC(=O)c1ccc(NC(=O)c2ccccc2-c2ccccc2C(=O)O)cc1,10,3,-10,6.5*,0,1,
O=C1CC(c2ccc(O)c(O)c2)Oc2c1ccc(O)c2O (stereo not drawn),16,8,-16,49*,46*,25*,
COc1ccccc1N1CCN(S(=O)(=O)CCNC(=O)C(C)Oc2ccccc2)CC1 (stereo not drawn),nt,nt,nt,-2,nt,nt,
O=C(CCC(=O)N/N=C/c1ccc(Br)s1)NCc1ccccc1,-31,5,31,2,nt,nt,
Cc1ccc(F)c(S(=O)(=O)NC(=O)C2(C)CCN2C(=O)Cc2ccsc2)c1 (stereo not drawn),nt,nt,nt,1,nt,nt,
COc1ccc(N2CCN(S(=O)(=O)c3cn(C)cn3)CC2)cc1,-13,0,13,1,nt,nt,
COc1ccc(Cn2c(=O)sc3ccccc32)cc1,nt,3,nt,4,nt,nt,
COc1ccc(OC)c(/C(C)=N/Nc2ccc(C(=O)O)cc2)c1,-33,32,33,-4,nt,nt,
Nc1c(N(CCCO)C(=O)CCCN2C(=O)c3cccc4cccc(c34)C2=O)c(=O)[nH]c(=O)n1Cc1ccccc1,5,nt,-5,-1,nt,nt,
O=C(C[n+]1ccc(/C=N/O)cc1)NC1CCCCC1,-14,0,14,3,nt,nt,
COc1ccc(NC(=O)NCc2ccncc2)c(OC)c1,4,0,-4,1,nt,nt,
COc1cc(C(=O)N2CCC2(C)C(=O)O)cc(OC)c1OC (stereo not drawn),nt,nt,nt,-4,nt,nt,
CC[C@]12c3[nH]c4ccc(Cl)cc4c3CCN1C(=O)[C@@H](CC(=O)NCCCN(C)C)C[C@@H]2C(=O)N1CCN(C(=O)c2ccco2)CC1,-30,1,30,22*,22*,-1,GFP quench DR=>68
COc1ccc(CCNC2=CC(=O)CCC2)cc1OC,nt,nt,nt,-2,nt,nt,
CCOC(=O)N1CCN(CCC(=O)Nc2cccc(Br)c2)CC1,-18,1,18,6.2*!,0,1,
CC(C)CNc1ncnc2c1ncn2[C@H]1CN(Cc2ccc(Cl)cc2)C[C@@H](CO)O1,nt,nt,nt,18*,10*,-2,
Cc1cc(C)c2c(c1)SC1=NC(c3ccccc3)(C(F)(F)F)NC(=O)N12 (stereo not drawn),37,0,-37,7.0*,2,-1,
CN(C)c1ncnc2c1ncn2[C@H]1CN(C2CCCC2)C[C@@H](CO)O1,nt,nt,nt,-5,nt,nt,
COc1ccc2c3c(cccc13)C(=O)CC2,-45,4,45,12*,-3,-12,
O=c1cc(CO)oc(CN2CCCC2)c1O,-9,1,9,27*,3,0,
CC(C(=O)OCC(=O)c1c(N)n(C)c(=O)n(C)c1=O)N1C(=O)c2ccccc2C1=O (stereo not drawn),-20,1,20,0,nt,nt,
COCCC1CCCCN1C(=O)c1ccc(OC2CCN(C(C)=O)CC2)c(OC)c1 (stereo not drawn),-2,0,2,13*,-1,0,
COc1ccc(C(C)(O)c2nc(-c3cccc(O)c3)cs2)cc1 (stereo not drawn),nt,nt,nt,0,nt,nt,
CCOc1ccc(S(=O)(=O)N2CCN(C(=O)CCC(=O)N3CCOCC3)CC2)cc1,-13,0,13,11*,11*,0,
